Series [1] addresses MAP/microtubule affinity-regulating kinase 3 (Homo sapiens, UniProt P27448). Description: Displacement of tracer K9 from NLuc fused MARK3 (unknown origin) expressed in HEK293 cells by NanoBRET assay. Type of series: cell-based.
Series [2] has as its target T1, Serine/threonine-protein kinase TBK1 (Homo sapiens, UniProt Q9UHD2).
T1 sequence (Q9UHD2 whole entry): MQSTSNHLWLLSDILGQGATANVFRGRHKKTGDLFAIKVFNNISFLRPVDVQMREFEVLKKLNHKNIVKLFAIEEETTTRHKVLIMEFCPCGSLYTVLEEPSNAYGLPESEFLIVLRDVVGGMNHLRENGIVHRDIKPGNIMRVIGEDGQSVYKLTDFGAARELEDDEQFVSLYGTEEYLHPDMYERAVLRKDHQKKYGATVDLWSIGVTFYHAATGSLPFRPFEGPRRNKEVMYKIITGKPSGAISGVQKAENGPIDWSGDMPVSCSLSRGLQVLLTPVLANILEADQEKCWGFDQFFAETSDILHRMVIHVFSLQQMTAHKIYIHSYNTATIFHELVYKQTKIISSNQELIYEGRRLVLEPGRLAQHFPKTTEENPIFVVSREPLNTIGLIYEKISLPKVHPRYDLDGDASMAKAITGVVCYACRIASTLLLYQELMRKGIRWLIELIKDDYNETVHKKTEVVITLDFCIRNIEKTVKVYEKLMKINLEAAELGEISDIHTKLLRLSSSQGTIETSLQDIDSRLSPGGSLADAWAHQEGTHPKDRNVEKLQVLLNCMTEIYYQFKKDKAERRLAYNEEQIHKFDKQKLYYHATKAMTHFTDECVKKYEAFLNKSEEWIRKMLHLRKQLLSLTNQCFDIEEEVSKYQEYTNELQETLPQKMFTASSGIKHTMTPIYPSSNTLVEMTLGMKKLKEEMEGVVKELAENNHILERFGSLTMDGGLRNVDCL
Description: Displacement of tracer K5 from NLuc fused TBK1 (unknown origin) expressed in HEK293 cells by NanoBRET assay. Type of series: cell-based. A digest of the protocol:
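HEK293 cells grown in DMEM with 10% FBS at 37 °C, 5% CO2. NanoBRET assay run in dose–response per manufacturer's protocol with tracer K-5 at 0.5 μM. SEM calculated for assays run more than once.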

The target of series [3] is T2, Serine/threonine-protein kinase 17B (Homo sapiens) (UniProt O94768).
T2 sequence (whole entry): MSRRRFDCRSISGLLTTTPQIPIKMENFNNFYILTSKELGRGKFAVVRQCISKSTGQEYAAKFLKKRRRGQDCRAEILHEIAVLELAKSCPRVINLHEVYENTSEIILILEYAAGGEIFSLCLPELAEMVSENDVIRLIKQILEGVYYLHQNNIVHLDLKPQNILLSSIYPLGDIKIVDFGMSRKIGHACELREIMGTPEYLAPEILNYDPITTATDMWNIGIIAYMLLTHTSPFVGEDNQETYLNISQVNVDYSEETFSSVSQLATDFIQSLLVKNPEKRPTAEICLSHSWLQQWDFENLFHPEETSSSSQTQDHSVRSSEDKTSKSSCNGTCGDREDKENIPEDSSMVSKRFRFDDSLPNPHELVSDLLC
Briefly: Inhibition of full length recombinant human DRAK2 using KKRPQRRYSNVF as substrate at 1 uM incubated for 120 mins in presence of [gamma-33P-ATP] by radiometric scintillation assay relative to control. The gist of the method: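 Eurofins radiometric kinase assay with ATP at Km for each kinase. Compound was tested at a single 1 μM concentration in duplicate, and the result is reported as percent of control.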

Series [4] addresses T3, Serine/threonine-protein kinase 17A (Homo sapiens, UniProt Q9UEE5).
T3 sequence (Q9UEE5 whole entry): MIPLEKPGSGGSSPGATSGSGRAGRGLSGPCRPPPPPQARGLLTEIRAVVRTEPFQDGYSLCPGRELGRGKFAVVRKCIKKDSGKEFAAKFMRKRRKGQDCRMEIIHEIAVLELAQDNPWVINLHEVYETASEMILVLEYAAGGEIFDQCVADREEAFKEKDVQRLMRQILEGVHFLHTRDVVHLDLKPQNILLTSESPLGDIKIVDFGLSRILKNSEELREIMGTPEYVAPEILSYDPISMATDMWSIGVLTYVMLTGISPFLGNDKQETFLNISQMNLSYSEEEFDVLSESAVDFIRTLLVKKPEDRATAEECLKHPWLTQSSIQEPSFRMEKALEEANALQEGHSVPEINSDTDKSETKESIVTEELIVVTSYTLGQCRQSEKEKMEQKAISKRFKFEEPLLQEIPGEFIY
Description: Displacement of tracer K9 from NLuc fused DRAK1 (unknown origin) expressed in HEK293 cells by NanoBRET assay. Type of series: cell-based.

Series [5] deals with T4, Myosin light chain kinase 2, skeletal/cardiac muscle (Homo sapiens, UniProt Q9H1R3). Briefly: Inhibition of NanoLuc-fused MYLK2 (unknown origin) expressed in HEK293 cells incubated for 2 hrs by NanoBRET assay. Type of series: cell-based. The gist of the method: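 Cellular NanoBRET target-engagement assays were run by Carna Biosciences to the manufacturer's protocol. Dose–response was in singlicate, with compounds tested at concentrations up to 10 μM.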

Series [6] concerns the target T4, Myosin light chain kinase 2, skeletal/cardiac muscle. Briefly: Inhibition of full length recombinant human MYLK2 using KKLNRTLSFAEPG as substrate incubated for 40 mins in presence of [gamma-33P-ATP] by radiometric scintillation assay. The gist of the method: (§1)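 Eurofins radiometric enzymatic assay with ATP at Km for each kinase. IC50 was derived from a 9-point dose–response curve run in duplicate.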

Series [7] in a line: Effective permeability in PBS at 7.4 incubated for 5 hrs by PAMPA analysis. Type of series: ADME. Particulars: pH 7.4, 5 h. A digest of the protocol:
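PAMPA: DMSO stocks were diluted in PBS pH 7.4 and placed in the donor compartment, with PBS pH 7.4 in the acceptor, for 5 h. Both compartments were quantified by CLND against a calibration curve, with background nitrogen correction. Effective permeability was calculated from donor and acceptor concentrations using measured rather than assumed solubility.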

The target in series [8] is T5, MAP/microtubule affinity-regulating kinase 4 (Homo sapiens, UniProt Q96L34).
T5 sequence (Q96L34 whole entry): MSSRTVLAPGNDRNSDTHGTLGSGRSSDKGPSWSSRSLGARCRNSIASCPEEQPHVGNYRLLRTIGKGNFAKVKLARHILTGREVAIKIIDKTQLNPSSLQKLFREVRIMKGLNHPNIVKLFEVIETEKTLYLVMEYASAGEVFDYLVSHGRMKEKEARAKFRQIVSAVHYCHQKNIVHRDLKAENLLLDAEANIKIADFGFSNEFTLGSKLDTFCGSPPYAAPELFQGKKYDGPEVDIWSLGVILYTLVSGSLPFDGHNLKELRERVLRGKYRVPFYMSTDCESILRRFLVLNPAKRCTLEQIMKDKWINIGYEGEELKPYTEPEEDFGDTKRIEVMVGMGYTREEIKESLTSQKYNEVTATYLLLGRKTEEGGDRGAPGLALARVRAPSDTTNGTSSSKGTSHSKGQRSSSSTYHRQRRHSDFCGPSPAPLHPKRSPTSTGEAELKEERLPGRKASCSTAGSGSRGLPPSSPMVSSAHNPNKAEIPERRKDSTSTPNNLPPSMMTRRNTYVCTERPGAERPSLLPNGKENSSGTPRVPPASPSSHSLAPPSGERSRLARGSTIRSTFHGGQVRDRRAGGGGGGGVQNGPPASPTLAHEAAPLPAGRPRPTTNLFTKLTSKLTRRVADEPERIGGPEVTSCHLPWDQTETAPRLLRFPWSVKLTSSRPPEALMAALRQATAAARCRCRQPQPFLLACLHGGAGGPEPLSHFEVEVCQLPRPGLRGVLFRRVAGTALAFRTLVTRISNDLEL
Briefly: Displacement of tracer K5 from NLuc fused MARK4 (unknown origin) expressed in HEK293 cells by NanoBRET assay. Type of series: cell-based.

A short description of series [9]: Kinetic solubility of compound in PBS at pH 7.4 incubated for 24 hrs by chemiluminscent nitrogen detection method. The conditions noted are these: buffer, pH 7.4, 24 h. Type of series: physicochemical. The gist of the method:
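Filtrates were quantified by total chemiluminescent nitrogen determination against a calibration curve, with correction for background nitrogen from DMSO and medium.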

The target in series [10] is Serine/threonine-protein kinase NIM1 (Homo sapiens, UniProt Q8IY84). Description: Inhibition of full length recombinant human NIM1 using KKKVSRSGLYRSPSMPENLNRPR as substrate incubated for 40 mins in presence of [gamma-33P-ATP] by radiometric scintillation assay. A digest of the protocol: as §1
Series [11] has as its target T6, Leucine-rich repeat serine/threonine-protein kinase 2 (Homo sapiens, UniProt Q5S007). Description: Inhibition of NanoLuc-fused LRRK2 (unknown origin) expressed in HEK293 cells incubated for 2 hrs by NanoBRET assay. Type of series: cell-based. The gist of the method:
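Cellular target engagement by NanoBRET in dose–response, done in singlicate by Carna Biosciences following the manufacturer's protocol. Compounds tested at concentrations up to 10 μM.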

Series [12] has as its target T6, Leucine-rich repeat serine/threonine-protein kinase 2. Description: Inhibition of recombinant human LRRK2 (970 to end residues) using RLGRDKYKTLRQIRQ as substrate incubated for 40 mins in presence of [gamma-33P-ATP] by radiometric scintillation assay. A digest of the protocol:
(§2)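 Eurofins radiometric kinase assay run at ATP equal to Km for each kinase. 9-point dose–response in duplicate gives the IC50.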

Series [13] in a line: Inhibition of human TTBK1 (1 to 479 residues) using Casein as substrate measured after 40 mins in presence of [gamma33P]ATP by scintillation counting method. The gist of the method: as §2
Series [14] addresses Death-associated protein kinase 3 (Homo sapiens, UniProt O43293). Description: Inhibition of recombinant human ZIPK (1 to 290 residues) using KKLNRTLSFAEPG as substrate measured after 40 mins in presence of [gamma33P]ATP by radiometric scintillation counting method. The gist of the method:
as §1

The target in series [15] is T7, Inhibitor of nuclear factor kappa-B kinase subunit epsilon (Homo sapiens, UniProt Q14164).
T7 sequence (Q14164 whole entry): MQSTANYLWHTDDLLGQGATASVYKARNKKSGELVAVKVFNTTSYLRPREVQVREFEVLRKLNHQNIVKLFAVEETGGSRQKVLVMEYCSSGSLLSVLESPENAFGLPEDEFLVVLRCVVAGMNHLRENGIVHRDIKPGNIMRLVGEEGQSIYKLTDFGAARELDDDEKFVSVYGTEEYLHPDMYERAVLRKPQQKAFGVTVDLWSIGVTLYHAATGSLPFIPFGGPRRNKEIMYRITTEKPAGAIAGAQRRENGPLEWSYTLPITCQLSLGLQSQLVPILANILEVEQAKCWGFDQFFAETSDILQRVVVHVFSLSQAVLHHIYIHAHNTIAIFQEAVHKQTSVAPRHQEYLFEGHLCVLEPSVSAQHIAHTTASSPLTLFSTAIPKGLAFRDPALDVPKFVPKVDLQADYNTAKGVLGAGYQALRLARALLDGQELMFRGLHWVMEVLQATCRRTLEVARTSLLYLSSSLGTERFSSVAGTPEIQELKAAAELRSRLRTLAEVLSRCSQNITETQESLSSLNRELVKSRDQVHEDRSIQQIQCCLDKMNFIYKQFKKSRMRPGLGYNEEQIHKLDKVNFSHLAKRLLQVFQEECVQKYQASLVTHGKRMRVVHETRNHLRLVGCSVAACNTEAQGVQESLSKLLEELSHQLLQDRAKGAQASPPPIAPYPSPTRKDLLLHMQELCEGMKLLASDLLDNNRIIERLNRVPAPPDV
Briefly: Inhibition of full length recombinant human IKKepsilon using casein as substrate incubated for 40 mins in presence of [gamma-33P-ATP] by radiometric scintillation assay. The gist of the method: as §2

In series [16] the target is MAP kinase-interacting serine/threonine-protein kinase 2 (Homo sapiens, UniProt Q9HBH9). Description: Inhibition of full length recombinant human MKNK2 using myelin basic protein as substrate incubated for 40 mins in presence of [gamma-33P-ATP] by radiometric scintillation assay. A digest of the protocol:
as §2

Series [17] has as its target Macrophage colony-stimulating factor 1 receptor (Homo sapiens, UniProt P07333). Description: Inhibition of NanoLuc-fused CSF1R (unknown origin) expressed in HEK293 cells incubated for 2 hrs by NanoBRET assay. Type of series: cell-based.

T4 sequence (Q9H1R3 whole entry, the tested form may be a part): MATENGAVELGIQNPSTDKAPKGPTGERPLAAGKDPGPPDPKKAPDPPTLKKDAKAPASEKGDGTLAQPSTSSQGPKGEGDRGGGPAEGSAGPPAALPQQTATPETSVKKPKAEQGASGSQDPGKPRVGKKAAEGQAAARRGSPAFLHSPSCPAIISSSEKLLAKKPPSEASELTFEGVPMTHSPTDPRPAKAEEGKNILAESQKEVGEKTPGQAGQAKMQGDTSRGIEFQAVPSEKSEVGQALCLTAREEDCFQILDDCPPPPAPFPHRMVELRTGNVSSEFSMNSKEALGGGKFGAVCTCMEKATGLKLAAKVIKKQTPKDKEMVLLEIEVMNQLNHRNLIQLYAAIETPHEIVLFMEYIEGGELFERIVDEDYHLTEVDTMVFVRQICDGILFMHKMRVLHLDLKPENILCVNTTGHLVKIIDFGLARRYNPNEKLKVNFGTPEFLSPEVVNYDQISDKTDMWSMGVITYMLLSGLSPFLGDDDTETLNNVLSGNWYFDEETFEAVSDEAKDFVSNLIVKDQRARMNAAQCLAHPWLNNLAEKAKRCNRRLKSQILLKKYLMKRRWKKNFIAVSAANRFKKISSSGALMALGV
Sequence of MAP/microtubule affinity-regulating kinase 3 (P27448 whole entry, the tested form may be a part): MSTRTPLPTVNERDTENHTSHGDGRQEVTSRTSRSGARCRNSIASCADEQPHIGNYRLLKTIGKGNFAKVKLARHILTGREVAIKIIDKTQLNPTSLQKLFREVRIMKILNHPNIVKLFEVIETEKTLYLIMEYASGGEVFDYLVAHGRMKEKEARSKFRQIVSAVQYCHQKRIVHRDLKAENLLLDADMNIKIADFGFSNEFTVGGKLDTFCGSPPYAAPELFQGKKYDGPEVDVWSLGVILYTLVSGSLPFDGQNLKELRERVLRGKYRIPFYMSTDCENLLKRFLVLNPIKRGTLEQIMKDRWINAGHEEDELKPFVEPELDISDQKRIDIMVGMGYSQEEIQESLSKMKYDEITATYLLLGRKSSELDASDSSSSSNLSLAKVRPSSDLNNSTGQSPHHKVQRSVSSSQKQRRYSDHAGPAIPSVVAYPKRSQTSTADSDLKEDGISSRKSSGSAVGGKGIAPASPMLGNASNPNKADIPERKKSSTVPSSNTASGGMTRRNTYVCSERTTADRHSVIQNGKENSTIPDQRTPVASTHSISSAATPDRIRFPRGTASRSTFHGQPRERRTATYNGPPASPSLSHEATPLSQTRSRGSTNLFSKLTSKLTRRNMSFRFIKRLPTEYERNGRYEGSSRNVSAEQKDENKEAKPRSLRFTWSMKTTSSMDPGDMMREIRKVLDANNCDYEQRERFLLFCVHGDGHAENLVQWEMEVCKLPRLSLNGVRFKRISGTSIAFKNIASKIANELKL
T6 sequence (Q5S007 whole entry, the tested form may be a part): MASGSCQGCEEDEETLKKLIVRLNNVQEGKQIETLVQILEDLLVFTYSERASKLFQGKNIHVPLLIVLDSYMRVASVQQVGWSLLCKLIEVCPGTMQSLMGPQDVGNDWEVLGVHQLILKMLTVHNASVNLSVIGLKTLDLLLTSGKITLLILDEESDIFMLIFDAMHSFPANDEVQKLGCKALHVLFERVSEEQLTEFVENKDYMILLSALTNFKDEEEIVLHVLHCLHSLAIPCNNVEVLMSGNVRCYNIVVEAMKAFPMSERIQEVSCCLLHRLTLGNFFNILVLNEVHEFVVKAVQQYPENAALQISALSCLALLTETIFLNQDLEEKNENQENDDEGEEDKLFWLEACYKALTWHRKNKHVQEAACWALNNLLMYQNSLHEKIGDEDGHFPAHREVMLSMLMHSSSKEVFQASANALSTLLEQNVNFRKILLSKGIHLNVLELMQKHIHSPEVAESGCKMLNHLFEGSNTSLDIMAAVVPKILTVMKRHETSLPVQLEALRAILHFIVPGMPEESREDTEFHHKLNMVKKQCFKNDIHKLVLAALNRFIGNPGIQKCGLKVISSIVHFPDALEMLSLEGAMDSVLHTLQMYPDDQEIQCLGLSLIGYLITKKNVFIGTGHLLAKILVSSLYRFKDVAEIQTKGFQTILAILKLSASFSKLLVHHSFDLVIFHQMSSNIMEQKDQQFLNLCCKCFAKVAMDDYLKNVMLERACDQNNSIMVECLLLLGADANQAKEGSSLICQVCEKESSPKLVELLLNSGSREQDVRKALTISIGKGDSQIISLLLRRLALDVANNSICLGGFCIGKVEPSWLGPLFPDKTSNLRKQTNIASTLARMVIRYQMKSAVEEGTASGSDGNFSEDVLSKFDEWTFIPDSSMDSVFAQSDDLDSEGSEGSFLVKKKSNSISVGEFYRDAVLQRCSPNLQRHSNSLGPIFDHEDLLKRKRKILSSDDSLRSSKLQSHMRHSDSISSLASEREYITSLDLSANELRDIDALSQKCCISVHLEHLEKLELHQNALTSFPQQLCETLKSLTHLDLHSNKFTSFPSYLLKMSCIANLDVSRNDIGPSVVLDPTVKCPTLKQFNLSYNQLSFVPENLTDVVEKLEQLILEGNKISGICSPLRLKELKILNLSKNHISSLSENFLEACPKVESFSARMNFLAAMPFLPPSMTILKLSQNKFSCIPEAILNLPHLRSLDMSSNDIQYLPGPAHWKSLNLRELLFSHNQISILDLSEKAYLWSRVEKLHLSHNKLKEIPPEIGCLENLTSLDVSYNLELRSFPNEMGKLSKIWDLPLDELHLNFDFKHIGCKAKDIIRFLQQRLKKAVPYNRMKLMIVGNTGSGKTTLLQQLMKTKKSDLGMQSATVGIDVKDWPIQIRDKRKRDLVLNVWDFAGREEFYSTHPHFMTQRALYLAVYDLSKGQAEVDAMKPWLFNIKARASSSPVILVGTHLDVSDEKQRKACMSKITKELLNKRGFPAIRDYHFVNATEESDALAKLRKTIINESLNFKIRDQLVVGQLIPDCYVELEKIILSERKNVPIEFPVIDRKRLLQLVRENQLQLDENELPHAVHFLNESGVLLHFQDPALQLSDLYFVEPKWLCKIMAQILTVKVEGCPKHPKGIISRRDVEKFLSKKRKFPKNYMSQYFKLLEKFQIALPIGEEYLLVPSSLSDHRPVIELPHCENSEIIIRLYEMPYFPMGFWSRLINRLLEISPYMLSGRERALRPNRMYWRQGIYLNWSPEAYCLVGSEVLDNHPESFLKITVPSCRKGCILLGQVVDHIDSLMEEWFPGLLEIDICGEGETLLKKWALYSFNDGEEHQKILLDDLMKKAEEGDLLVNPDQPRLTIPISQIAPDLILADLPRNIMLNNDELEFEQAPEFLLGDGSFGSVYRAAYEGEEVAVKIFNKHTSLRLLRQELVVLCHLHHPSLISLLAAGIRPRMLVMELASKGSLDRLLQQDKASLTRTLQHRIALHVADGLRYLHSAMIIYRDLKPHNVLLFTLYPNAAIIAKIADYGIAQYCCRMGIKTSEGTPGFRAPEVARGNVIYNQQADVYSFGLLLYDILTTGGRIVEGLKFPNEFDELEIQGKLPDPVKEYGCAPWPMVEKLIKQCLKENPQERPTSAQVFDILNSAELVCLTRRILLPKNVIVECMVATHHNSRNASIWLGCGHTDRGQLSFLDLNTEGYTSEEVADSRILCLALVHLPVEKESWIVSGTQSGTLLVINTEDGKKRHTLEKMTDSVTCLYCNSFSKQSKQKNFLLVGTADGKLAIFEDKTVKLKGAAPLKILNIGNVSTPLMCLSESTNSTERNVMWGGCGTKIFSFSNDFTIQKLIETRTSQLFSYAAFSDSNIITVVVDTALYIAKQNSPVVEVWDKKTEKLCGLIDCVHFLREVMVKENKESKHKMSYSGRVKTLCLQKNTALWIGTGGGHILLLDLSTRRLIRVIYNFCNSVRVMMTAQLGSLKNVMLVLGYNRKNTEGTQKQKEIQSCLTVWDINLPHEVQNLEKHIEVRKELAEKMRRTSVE
Sequence of Death-associated protein kinase 3 (O43293 whole entry, the tested form may be a part): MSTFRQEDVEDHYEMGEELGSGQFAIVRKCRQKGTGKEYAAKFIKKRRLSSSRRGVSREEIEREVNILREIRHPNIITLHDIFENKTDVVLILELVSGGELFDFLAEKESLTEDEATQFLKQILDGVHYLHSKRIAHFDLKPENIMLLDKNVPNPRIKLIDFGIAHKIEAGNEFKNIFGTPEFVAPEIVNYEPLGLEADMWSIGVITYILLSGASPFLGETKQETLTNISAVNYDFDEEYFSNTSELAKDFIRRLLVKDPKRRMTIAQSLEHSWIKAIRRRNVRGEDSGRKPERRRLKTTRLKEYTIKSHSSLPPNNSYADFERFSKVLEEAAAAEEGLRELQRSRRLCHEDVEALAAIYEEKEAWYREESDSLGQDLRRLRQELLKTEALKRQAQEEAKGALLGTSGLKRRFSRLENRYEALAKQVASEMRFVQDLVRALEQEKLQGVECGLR
Sequence of Serine/threonine-protein kinase NIM1 (Q8IY84 whole entry, the tested form may be a part): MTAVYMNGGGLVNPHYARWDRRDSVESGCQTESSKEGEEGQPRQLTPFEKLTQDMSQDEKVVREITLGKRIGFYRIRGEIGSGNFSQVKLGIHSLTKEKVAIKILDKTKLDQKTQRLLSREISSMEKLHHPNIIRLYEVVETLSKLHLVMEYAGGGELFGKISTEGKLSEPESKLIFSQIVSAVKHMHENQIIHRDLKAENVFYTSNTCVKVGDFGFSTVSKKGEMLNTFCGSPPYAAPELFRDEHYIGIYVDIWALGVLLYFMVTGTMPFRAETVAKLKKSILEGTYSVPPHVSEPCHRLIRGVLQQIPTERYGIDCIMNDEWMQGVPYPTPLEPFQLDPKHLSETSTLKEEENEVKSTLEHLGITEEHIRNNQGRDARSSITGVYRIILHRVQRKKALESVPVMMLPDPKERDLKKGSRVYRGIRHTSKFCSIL

As for `Cc1nn(CC(F)(F)F)cc1Nc1nccc(NCCc2cnc[nH]2)n1`, the IC50 in [1] is > 10 µM; in series [2], > 10 µM; in series [4], > 10 µM; in [5] it was 3.67 µM; in [6], 0.479 µM; in [8] it was > 10 µM. For the same compound, the % control in series [3] stood at 91%. Further, in series [7], the Peff is recorded as 6.23 10^-8cm/s. Besides, the Kinetic solubility in series [9] is 177 µM.
In the case of `Cc1nn(CC(F)(F)F)cc1Nc1ncc(C2CC2)c(NCCc2c[nH]cn2)n1`, the IC50 is > 10 µM in series [1]; 4.4 µM in series [10]; > 10 µM in series [2]; > 10 µM in series [11]; > 10 µM in [4]; 1.12 µM in series [6]. The results for the IC50 in [8] and in series [12] were > 10 µM and 0.089 µM, respectively. Moreover, the % control in series [3] is 59%. Moreover, in series [7], the Peff is recorded as 3.89 10^-7 cm/s. In series [9], this compound displayed a Kinetic_solubility of 171 µM.
Regarding `Cc1nn(CC(F)(F)F)cc1Nc1ncc(Br)c(NCc2ccc(S(N)(=O)=O)cc2)n1`, the IC50 in series [13] was 0.037 µM; in series [1], > 10 µM; in [2] it was 0.339 µM; in series [14], > 10 µM; in [15], 0.552 µM; in series [16] it was 1.37 µM. Besides, the IC50 in series [4], in series [17] and in [8] was > 10 µM throughout. The Peff entry in [7] (BLD = below limit of detection) is recorded as “Bld”. In addition, the Kinetic_solubility in series [9] was 176.9 µM.

The values above are taken from ChEMBL document CHEMBL5046221, “Identification of Pyrimidine-Based Lead Compounds for Understudied Kinases Implicated in Driving Neurodegeneration” (J Med Chem, 2022).
